Data set [1] in a line: Antiferroptotic activity in human IMR32 neuroblastoma cells assessed as inhibition of erastin-induced cell death preincubated for 1 hr before erastin stimulation and measured after 13 hrs by fluorescence plate reader method. The data set is classed as functional. The settings on record: IMR-32. Put shortly:
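Human IMR-32 neuroblastoma cells seeded at 25,000/well, next day pretreated 1 h in triplicate with a 1/3 dilution series (5 μM to 0.68 nM) plus Sytox Green (1.6 μM), then stimulated with erastin (10 μM). Sytox Green fluorescence (ex 485/em 520 nm) read after 13 h; Triton-X100 (0.05%) lysis as 100% death reference; % death background-corrected; IC50 determined.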

Data set [2] is described as follows: Antiferroptotic activity in human HT1080 cells assessed as inhibition of erastin-induced cell death. As to conditions: HT-1080. The data set is classed as functional, cell-based.
Data set [3] in a line: Kinetic solubility of the compound in PBS buffer at pH 7.4 after 2 hrs at 37 deg C by turbidimetric analysis. In kind it is physicochemical. As to conditions: read-out: Kinetic_solubility. Summed up: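 Turbidimetric kinetic solubility by UV-vis reading; final test concentrations 3.125–200 μM, from DMSO solution diluted into 10 mM PBS pH 7.4.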
A short description of data set [4]: Half life in human liver microsomes by LC/MS/MS analysis. In kind it is ADME. Put shortly:
(§1)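 Compound incubated with liver microsomes (CYP450 and other NADP-dependent enzymes); parent loss monitored and expressed as half-life in min.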
(Liver microsomes are vesicles of endoplasmic reticulum, rich in cytochrome P450 enzymes.)

Data set [5] in a line: Half life in mouse liver microsomes by LC/MS/MS analysis. In kind it is ADME. Put shortly:
as §1

The nature of data set [6]: Stability in human plasma assessed as percentage recovery after 6 hrs by LC/MS/MS analysis. The data set is classed as ADME, cell-free. As to conditions: read-out: Drug recovery. Summed up:
(§2)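 Compound incubated in plasma up to 6 h; result given as percentage of parent compound remaining.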

A short description of data set [7]: Stability in mouse plasma assessed as percentage recovery after 6 hrs by LC/MS/MS analysis. The data set is classed as ADME, cell-free. As to conditions: read-out: Drug recovery. Put shortly: as §2
The nature of data set [8]: Antiferroptotic activity in human HT1080 cells assessed as inhibition of erastin-induced cell death by Alamar blue assay. In kind it is functional, cell-based. The settings on record: HT-1080.
Data set [9] can be described thus: Antiferroptotic activity in human HT1080 cells assessed as inhibition of erastin-induced cell death by cell based assay. The data set is classed as functional. The settings on record: HT-1080.
The nature of data set [10]: Half life in C57BL/6 mouse plasma. In kind it is ADME, cell-free.
Data set [11] is described as follows: Intrinsic clearance in C57BL/6 mouse liver microsomes. The data set is classed as ADME.

SMILES strings stand for the structures. ≈ marks a conversion by molar mass, not a printed value. A value given as a limit tells only on which side of the number the result lay.

As a reminder, the IC50 is the midpoint of a concentration-inhibition curve. With `CNS(=O)(=O)c1ccc(NC2CCCCC2)c(N)c1`, the IC50 in data set [1] came to 76 nM.

In the case of `CNS(=O)(=O)c1ccc(NC2C3CC4CC(C3)CC2C4)c(NCc2ccccc2)c1` (centres undefined), the IC50 in [1] worked out at 4.9 nM.

As for `CCNS(=O)(=O)c1ccc(NC2CCCCCCC2)c(N)c1`, the IC50 in data set [1] was 9.3 nM.

On to `CCNC(=O)c1ccc(NC2C3CC4CC(C3)CC2C4)c(N)c1` (centres undefined), for which the concentration for half-maximal inhibition (IC50) in data set [1] is 14 nM.

For `CCNS(=O)(=O)c1ccc(NC2CCCCCCC2)c(NCc2ccccc2)c1`, the IC50 in [1] was determined as 2.4 nM.

As for `Nc1cc(C(=O)O)ccc1NC1CCCCC1`, the IC50 in data set [1] amounted to 210 nM.

Turning to `CCNS(=O)(=O)c1ccc(NC2CC2)c(NCc2ccncc2)c1`, the IC50 in data set [1] was 128 nM.

`CCNS(=O)(=O)c1ccc(NC2CCCC2)c(NCc2ccncc2)c1`: the IC50 in data set [1] was 36 nM.

Take `CCNS(=O)(=O)c1ccc(NC2CC2)c(NCc2ccccc2)c1`: the IC50 in data set [1] was 61 nM.

Take `CCOC(=O)c1ccc(NC2CCCCC2)c(NCc2ccccc2)c1`: the concentration for half-maximal inhibition (IC50) in data set [2] turned out to be 6 nM.

As to `CCNS(=O)(=O)c1ccc(NC2CC3CCC2C3)c(NCc2ccncc2)c1` (centres undefined), in [1], the concentration for half-maximal inhibition (IC50) is 9.4 nM.

In general, half-life refers to the time in which the quantity being followed falls by half. Lower therefore signals rapid decline. Turning to `CCNC(=O)c1ccc(NC2C3CC4CC(C3)CC2C4)c(NCc2ccncc2)c1` (centres undefined), the IC50 in [1] is 3.4 nM. In addition, the solubility kinetic at 2 h in [3] worked out at 25 µM (≈ 10.1 µg/mL). The half-life in data set [4] amounted to 16 min; in [5] it was 30 min. Also, the remaining at 6 h in data set [6] and in data set [7] was 100% in each case.

Consider `CCNS(=O)(=O)c1ccc(NC2CCCC2)c(N)c1`, for which the 50% inhibitory concentration (IC50) in data set [1] was found to be 82 nM.

Regarding `CCNS(=O)(=O)c1ccc(NC2CC2)c(N)c1`, the IC50 in data set [1] was 76 nM.

For the compound `CCNS(=O)(=O)c1ccc(NC2C3CC4CC(C3)CC2C4)c(N)c1` (centres undefined), the half-maximal inhibitory concentration (IC50) in data set [1] stood at 17 nM.

Consider `CC(C)(C)NS(=O)(=O)c1ccc(NC2CCCCC2)c(NCc2ccccc2)c1`, for which the IC50 in [1] stood at 6.2 nM.

For `CC(C)(C)NS(=O)(=O)c1ccc(NC2C3CC4CC(C3)CC2C4)c(NCc2ccncc2)c1` (centres undefined), the IC50 in data set [1] is 5.2 nM.

Consider `CCOC(=O)c1ccc(NC2CCCCC2)c(N)c1`, for which the half-maximal inhibitory concentration (IC50) in data set [1] was found to be 18 nM; in data set [8], 95 nM. Further, the solubility kinetic at 2 h in data set [3] was above 200 µM. The half-life worked out at 6.9 min in [4] and 1.9 min in data set [5]. For the same compound, the remaining at 6 h turned out to be 100% in data set [6] and 0% in data set [7].

For `CCNS(=O)(=O)c1ccc(NC2CCCC2)c(NCc2ccccc2)c1`, the 50% inhibitory concentration (IC50) in [1] came out at 8.2 nM.

As for `CCNS(=O)(=O)c1ccc(NC2CC3CCC2C3)c(NCc2ccccc2)c1` (centres undefined), the IC50 in data set [1] turned out to be 3 nM.

On to `CCNS(=O)(=O)c1ccc(NC2C3CC4CC(C3)CC2C4)c(NCc2ccccc2)c1` (centres undefined), for which, in data set [1], the IC50 was 3.5 nM. For the same compound, in data set [3], the solubility kinetic at 2 h amounted to 12.5 µM (≈ 5.5 µg/mL). Moreover, the figures for the half-life in data set [4] and in data set [5] were 36 min and 31 min, respectively. For the same compound, the figures for the remaining at 6 h in [6] and in [7] were 100% and 99.4%, respectively.

As to `CC(C)(C)NS(=O)(=O)c1ccc(NC2C3CC4CC(C3)CC2C4)c(NCc2ccccc2)c1` (centres undefined), the half-maximal inhibitory concentration (IC50) in data set [1] was 3.4 nM.

As for `CC(C)(C)NS(=O)(=O)c1ccc(NC2CCCCC2)c(NCc2ccncc2)c1`, the IC50 in data set [1] was 11 nM.

For the compound `CCNC(=O)c1ccc(NC2CCCCC2)c(N)c1`, the IC50 in [1] is 88 nM.

For `CCNC(=O)c1ccc(NC2CCCCC2)c(NCc2ccccc2)c1`, the IC50 in [1] was 21 nM.

Take `CNS(=O)(=O)c1ccc(NC2CCCCC2)c(NCc2ccccc2)c1`: the half-maximal inhibitory concentration (IC50) in data set [1] turned out to be 3.7 nM.

Regarding `CCNC(=O)c1ccc(NC2CCCCC2)c(NCc2ccncc2)c1`, the IC50 in data set [1] amounted to 26 nM.

`CCNS(=O)(=O)c1ccc(NC2CCCCC2)c(NCc2ccncc2)c1`: in data set [1], the IC50 stood at 23 nM.

In the case of `CC(C)(C)NS(=O)(=O)c1ccc(NC2CCCCC2)c(N)c1`, the IC50 in data set [1] worked out at 27 nM.

In the case of `CCNS(=O)(=O)c1ccc(NC2C3CC4CC(C3)CC2C4)c(NCc2ccncc2)c1` (centres undefined), the IC50 in data set [1] was determined as 3.9 nM. In addition, the solubility kinetic at 2 h in [3] is 12.5 µM (≈ 5.51 µg/mL). The half-life in data set [4] stood at 64 min; in [5], 26 min. Moreover, the remaining at 6 h in data set [6] and in [7] was 100% throughout.

Consider `CCNS(=O)(=O)c1ccc(NC2CC3CCC2C3)c(N)c1` (centres undefined), for which the IC50 in [1] was determined as 28 nM.

Turning to `CCNS(=O)(=O)c1ccc(NC2CCCCCCC2)c(NCc2ccncc2)c1`, in data set [1], the IC50 was found to be 22 nM.

Take `CC(C)(C)NS(=O)(=O)c1ccc(NC2C3CC4CC(C3)CC2C4)c(N)c1` (centres undefined): the IC50 in data set [1] came out at 6 nM.

Regarding `CNS(=O)(=O)c1ccc(NC2C3CC4CC(C3)CC2C4)c(NCc2ccncc2)c1` (centres undefined), in [1], the IC50 was determined as 6.4 nM.

Take `CNS(=O)(=O)c1ccc(NC2CCCCC2)c(NCc2ccncc2)c1`: the IC50 in [1] stood at 15 nM.

As to `CCNC(=O)c1ccc(NC2C3CC4CC(C3)CC2C4)c(NCc2ccccc2)c1` (centres undefined), in data set [1], the IC50 came to 6.5 nM.

In the case of `CNS(=O)(=O)c1ccc(NC2C3CC4CC(C3)CC2C4)c(N)c1` (centres undefined), the IC50 in data set [1] came to 11 nM.

Take `COC(=O)c1ccc(NC2CCCCC2)c(N)c1`: the half-maximal inhibitory concentration (IC50) in [1] stood at 34 nM.

On to `CCNS(=O)(=O)c1ccc(NC2CCCCC2)c(NCc2ccccc2)c1`, for which the IC50 in data set [1] is 4 nM. Also, the solubility kinetic at 2 h in data set [3] is 12.5 µM (≈ 4.84 µg/mL). Besides, the half-life in data set [4] is 88 min; in [5], 187 min. For the same compound, the remaining at 6 h in data set [6] worked out at 100%; in data set [7], 98.6%.

For the compound `CC(C)(C)OC(=O)c1ccc(NC23CC4CC(CC(C4)C2)C3)c(/N=C\c2cncnc2)c1`, the IC50 in [9] is 350 nM. Also, the half-life in [10] is at least 120 min. The compound also returned a CLH in [11] below 0.5 mL/min/g.

Turning to `CCNS(=O)(=O)c1ccc(NC2CCCCC2)c(N)c1`, the IC50 in data set [1] is 67 nM. For the same compound, in [3], the solubility kinetic at 2 h was found to be 12.5 µM (≈ 3.72 µg/mL). The half-life in data set [4] turned out to be 37 min; in [5], 31 min. Further, the remaining at 6 h was determined as 81.9% in data set [6] and 86.2% in data set [7].

These data come from ChEMBL document CHEMBL3779804, “Novel Ferroptosis Inhibitors with Improved Potency and ADME Properties” (J Med Chem, 2016).
